Data set [1] has as its system Yersinia pseudotuberculosis. The experiment in a line: Growth inhibition of wild-type Yersinia pseudotuberculosis at 60 uM measured at 1 hr interval for 15 hrs. The settings on record: in vivo. In kind it is organism-based. The gist of the method: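 Wild-type Y. pseudotuberculosis grown at room temperature in 2×YT with test agent at 60 μM, kanamycin at 50 μg/mL, or DMSO. Absorbance at 600 nm read every hour over 15 h as the growth measure.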

The subject of data set [2] is Yersinia pseudotuberculosis. As to the kind of experiment: Inhibition of wild-type Yersinia pseudotuberculosis T3SS-mediated YopE secretion at 30 uM after 2 hrs under low calcium medium by SDS-PAGE analysis relative to control.
In data set [3] the test system is Pseudomonas aeruginosa PA103. As to the kind of experiment: Inhibition of Pseudomonas aeruginosa PA103 T3SS-mediated ExoU secretion at 60 uM after 3 hrs under low calcium medium by SDS-PAGE analysis relative to control.
Data set [4] deals with Yersinia pseudotuberculosis. The experiment in a line: Toxicity against wild-type Yersinia pseudotuberculosis at 60 uM measured after 15 hrs by MTT assay. In kind it is organism-based. The settings on record: in vivo. The gist of the method: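 Wild-type Y. pseudotuberculosis grown at room temperature in 2×YT with test agent at 60 μM, kanamycin at 50 μg/mL, or DMSO. MTT added after 15 h; absorbance at 570 nm used as the metabolic activity read-out.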

The subject of data set [5] is Yersinia pseudotuberculosis. As to the kind of experiment: Inhibition of wild-type Yersinia pseudotuberculosis T3SS-mediated YopE secretion at 120 uM after 2 hrs under low calcium medium by SDS-PAGE analysis relative to control.
The test system of data set [6] is Yersinia pseudotuberculosis. As to the kind of experiment: Inhibition of wild-type Yersinia pseudotuberculosis T3SS-mediated YopE secretion at 71 uM after 2 hrs under low calcium medium by SDS-PAGE analysis relative to control.
Data set [7] relates to Yersinia pseudotuberculosis. The experiment in a line: Inhibition of wild-type Yersinia pseudotuberculosis T3SS-mediated YopE secretion at 60 uM after 2 hrs under low calcium medium by SDS-PAGE analysis relative to control.

Calls of active or inactive are those of the source. The rule behind the calls is not given here.

As usually defined, the inhibition is the relative decrease from the control value, in per cent.

On to `CCC(=O)N(C)CCc1cc(Br)c(OCCCNC(=O)Cc2ccc(O)cc2)c(I)c1`, for which the “growth inhibition (GI)” value in data set [1] is listed as “Non-Toxic”. Besides, the inhibition in data set [2] is above 50%. Also, in data set [3], the inhibition entry was “inactive”. Moreover, the Activity result in data set [4] is “Non-Toxic”.
Regarding `CCC(=O)N(C)CCc1ccc(OCCCNC(=O)Cc2ccc(O)cc2)c(I)c1`, in data set [1], the “growth inhibition (GI)” value was “Non-Toxic”. Besides, the inhibition in data set [5] was above 50%. Also, the inhibition result in data set [3] was “inactive”. Besides, the Activity result in data set [4] is listed as “Non-Toxic”.
`C/C=C(\C)[C@H](O)[C@H](C)/C=C(C)/C=C/C/C(C)=C/Cc1nc(OC)c(OC)c(O)c1C`: the inhibition in data set [6] was above 50%.
On to `COc1c(Br)cc(CC(O)C(=O)NCCc2ccc(O)c(Br)c2)cc1Br` (centres undefined), for which the “growth inhibition (GI)” value in data set [1] is “Non-Toxic”. Moreover, the inhibition in data set [2] was above 50%. Besides, the inhibition result in data set [3] is “inactive”. Further, the Activity result in data set [4] is recorded as “Non-Toxic”.
Take `CCC(=O)N(C)CCc1cc(Br)c(OCCCNC(=O)Cc2ccc(O)cc2)c(Br)c1`: the “growth inhibition (GI)” value in data set [1] is “Non-Toxic”. Further, the inhibition in data set [5] is above 50%. Further, the inhibition result in data set [3] was “inactive”. Further, the Activity result in data set [4] is “Non-Toxic”.
Turning to `CCC(=O)N(C)CCc1ccc(OCCCN(C)C(=O)Cc2ccc(O)cc2)c(Br)c1`, the “growth inhibition (GI)” value in data set [1] is reported as “Non-Toxic”. Moreover, the inhibition in data set [2] was above 50%. Further, the inhibition result in data set [3] was “inactive”. Further, in data set [4], the Activity entry is “Non-Toxic”.
For the compound `COc1c(Br)cc(CC(O)C(=O)NCCc2ccc(O)c(I)c2)cc1Br` (centres undefined), the “growth inhibition (GI)” value in data set [1] is listed as “Non-Toxic”. The inhibition in data set [7] is above 50%. Further, in data set [3], the inhibition result was “inactive”. Moreover, the Activity result in data set [4] is “Non-Toxic”.
Take `CCC(=O)N(C)CCc1ccc(OCCCNC(=O)Cc2ccc(O)cc2)c(Br)c1`: the “growth inhibition (GI)” value in data set [1] is reported as “Non-Toxic”. Besides, the inhibition in data set [7] was above 50%. In addition, in data set [3], the inhibition entry is “inactive”. Moreover, in data set [4], the Activity result is recorded as “Non-Toxic”.
